Experimental findings from ChEMBL document CHEMBL5038590, “Discovery of G Protein-Biased Ligands against 5-HT7R” (J Med Chem, 2021) are described below.

Test [1] concerns the target T1, 5-hydroxytryptamine receptor 7 (Homo sapiens, UniProt P34969).
Test [2] concerns the target T2, 5-hydroxytryptamine receptor 2C (Homo sapiens, UniProt P28335).
T2 sequence (P28335 whole entry): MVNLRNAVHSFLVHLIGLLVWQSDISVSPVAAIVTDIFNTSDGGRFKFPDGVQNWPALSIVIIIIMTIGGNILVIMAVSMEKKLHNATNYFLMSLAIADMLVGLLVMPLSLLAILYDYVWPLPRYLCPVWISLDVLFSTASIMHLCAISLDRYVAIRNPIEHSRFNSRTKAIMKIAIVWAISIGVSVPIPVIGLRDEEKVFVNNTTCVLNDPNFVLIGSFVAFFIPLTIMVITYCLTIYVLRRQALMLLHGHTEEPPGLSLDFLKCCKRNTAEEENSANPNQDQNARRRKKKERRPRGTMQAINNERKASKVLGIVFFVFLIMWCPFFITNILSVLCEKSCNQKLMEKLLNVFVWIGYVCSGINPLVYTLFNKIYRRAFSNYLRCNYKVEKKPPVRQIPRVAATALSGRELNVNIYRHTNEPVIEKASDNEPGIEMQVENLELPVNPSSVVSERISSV
The experiment in a line: Binding affinity to 5-HT2CR (unknown origin). Summed up:
(§1)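 Run by the NIMH Psychoactive Drug Screening Program as competition radioligand binding on crude membranes of cells expressing the recombinant receptor. Eleven dilutions (0.05 nM–50 μM, prepared at 5× assay concentration) were made in 50 mM Tris-HCl, 10 mM MgCl₂, 1 mM EDTA, pH 7.4. Incubation was 1.5 h at rt in the dark, followed by GF/B filtration (0.3% PEI) and scintillation counting. IC₅₀ was converted to Ki; at least triplicate.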

For test [3], the target named is 5-hydroxytryptamine receptor 1D (Homo sapiens, UniProt P28221). The experiment in a line: Binding affinity to 5-HT1DR (unknown origin). Summed up: as §1
The target in test [4] is T3, 5-hydroxytryptamine receptor 1A (Homo sapiens, UniProt P08908).
T3 sequence (P08908 whole entry): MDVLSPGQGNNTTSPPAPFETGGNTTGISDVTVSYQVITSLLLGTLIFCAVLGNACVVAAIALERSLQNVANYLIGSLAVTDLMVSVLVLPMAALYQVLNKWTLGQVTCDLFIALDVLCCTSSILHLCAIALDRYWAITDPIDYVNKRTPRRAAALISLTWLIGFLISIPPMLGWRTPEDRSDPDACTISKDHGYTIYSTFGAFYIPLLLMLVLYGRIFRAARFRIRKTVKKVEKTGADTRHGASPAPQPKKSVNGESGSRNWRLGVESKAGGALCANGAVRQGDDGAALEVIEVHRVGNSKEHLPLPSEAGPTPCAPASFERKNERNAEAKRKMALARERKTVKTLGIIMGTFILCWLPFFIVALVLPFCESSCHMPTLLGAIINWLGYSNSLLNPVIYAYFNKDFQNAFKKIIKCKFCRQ
The test is described as follows: Binding affinity to 5-HT1AR (unknown origin). The essentials: as §1

In test [5] the target is 5-hydroxytryptamine receptor 1E (Homo sapiens, UniProt P28566). The test is described as follows: Binding affinity to 5-HT1ER (unknown origin). Summed up:
as §1

Test [6] concerns the target 5-hydroxytryptamine receptor 5A (Homo sapiens, UniProt P47898). The test is described as follows: Binding affinity to 5-HT5AR (unknown origin). Summed up:
as §1

Test [7] concerns the target 5-hydroxytryptamine receptor 6 (Homo sapiens, UniProt P50406). The experiment in a line: Binding affinity to 5-HT6R (unknown origin). Summed up: as §1
In test [8] the target is 5-hydroxytryptamine receptor 2A (Homo sapiens, UniProt P28223). The experiment in a line: Binding affinity to 5-HT2AR (unknown origin). Summed up: as §1
Test [9] deals with 5-hydroxytryptamine receptor 2B (Homo sapiens, UniProt P41595). The test is described as follows: Binding affinity to 5-HT2BR (unknown origin). The essentials:
as §1

Test [10] deals with T4, 5-hydroxytryptamine receptor 3A (Homo sapiens, UniProt P46098).
T4 sequence (P46098 whole entry): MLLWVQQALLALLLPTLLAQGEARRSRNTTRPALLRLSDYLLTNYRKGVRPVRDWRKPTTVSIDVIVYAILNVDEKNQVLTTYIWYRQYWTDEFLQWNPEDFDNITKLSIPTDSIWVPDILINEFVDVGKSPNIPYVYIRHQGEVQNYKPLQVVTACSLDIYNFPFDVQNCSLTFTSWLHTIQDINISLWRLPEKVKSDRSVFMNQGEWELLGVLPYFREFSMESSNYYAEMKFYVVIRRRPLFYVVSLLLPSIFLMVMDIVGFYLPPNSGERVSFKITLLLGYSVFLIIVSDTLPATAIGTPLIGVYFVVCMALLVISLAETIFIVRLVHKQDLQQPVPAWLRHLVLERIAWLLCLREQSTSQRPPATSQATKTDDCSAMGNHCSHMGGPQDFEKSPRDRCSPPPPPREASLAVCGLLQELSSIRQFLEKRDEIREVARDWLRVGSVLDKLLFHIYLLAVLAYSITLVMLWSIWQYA
The test is described as follows: Binding affinity to 5-HT3R (unknown origin). Summed up: as §1

In test [11] the target is T1, 5-hydroxytryptamine receptor 7. The test is described as follows: Agonist activity at 5-HT7R (unknown origin) transfected in HEK293 cells expressing tTA-dependent luciferase reporter and beta arrestin 2-TEV fusion gene assessed as beta arrestin recruitment incubated for 22 hrs by Tango assay. It counts as functional, cell-based. (In general: In a reporter assay the amount or activity of a reporter protein is the signal.)

Test [12] addresses 5-hydroxytryptamine receptor 1B (Homo sapiens, UniProt P28222). The experiment in a line: Binding affinity to 5-HT1BR (unknown origin). Summed up:
as §1

Test [13] has as its target T1, 5-hydroxytryptamine receptor 7. The experiment in a line: Displacement of [3H] D-lysergic acid diethylamide from 5-HT7R (unknown origin) transfected in HEK293 cells incubated for 1.5 hrs by microbeta scintillation counter analysis. It counts as cell-based. A general note: In a radioligand displacement assay an active substance lowers the binding of a labelled ligand.

Chain of 5-hydroxytryptamine receptor 6 (P50406 whole entry): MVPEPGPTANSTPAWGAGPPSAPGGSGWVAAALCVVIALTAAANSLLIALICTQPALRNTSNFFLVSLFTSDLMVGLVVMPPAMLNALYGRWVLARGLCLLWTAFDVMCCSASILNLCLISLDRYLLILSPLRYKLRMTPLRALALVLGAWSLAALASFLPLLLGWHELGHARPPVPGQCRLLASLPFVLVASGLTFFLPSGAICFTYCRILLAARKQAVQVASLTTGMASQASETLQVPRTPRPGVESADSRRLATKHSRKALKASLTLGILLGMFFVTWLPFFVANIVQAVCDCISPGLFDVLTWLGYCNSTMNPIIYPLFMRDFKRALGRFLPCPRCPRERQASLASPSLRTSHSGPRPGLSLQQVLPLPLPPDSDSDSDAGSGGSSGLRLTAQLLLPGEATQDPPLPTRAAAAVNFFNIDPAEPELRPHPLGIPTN
Chain of 5-hydroxytryptamine receptor 2B (P41595 whole entry): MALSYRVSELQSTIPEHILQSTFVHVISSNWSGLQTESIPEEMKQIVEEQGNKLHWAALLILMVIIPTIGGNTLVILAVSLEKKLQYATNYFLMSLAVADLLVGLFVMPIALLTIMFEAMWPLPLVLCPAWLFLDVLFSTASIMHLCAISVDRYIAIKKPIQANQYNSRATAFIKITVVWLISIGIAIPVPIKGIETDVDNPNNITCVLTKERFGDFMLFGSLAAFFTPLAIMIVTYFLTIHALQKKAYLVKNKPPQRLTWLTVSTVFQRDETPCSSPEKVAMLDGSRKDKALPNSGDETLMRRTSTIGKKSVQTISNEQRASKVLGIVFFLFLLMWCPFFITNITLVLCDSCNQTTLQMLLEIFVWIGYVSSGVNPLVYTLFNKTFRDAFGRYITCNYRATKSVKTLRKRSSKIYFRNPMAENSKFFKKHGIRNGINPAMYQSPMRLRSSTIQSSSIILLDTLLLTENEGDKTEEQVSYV
Chain of 5-hydroxytryptamine receptor 1E (P28566 whole entry): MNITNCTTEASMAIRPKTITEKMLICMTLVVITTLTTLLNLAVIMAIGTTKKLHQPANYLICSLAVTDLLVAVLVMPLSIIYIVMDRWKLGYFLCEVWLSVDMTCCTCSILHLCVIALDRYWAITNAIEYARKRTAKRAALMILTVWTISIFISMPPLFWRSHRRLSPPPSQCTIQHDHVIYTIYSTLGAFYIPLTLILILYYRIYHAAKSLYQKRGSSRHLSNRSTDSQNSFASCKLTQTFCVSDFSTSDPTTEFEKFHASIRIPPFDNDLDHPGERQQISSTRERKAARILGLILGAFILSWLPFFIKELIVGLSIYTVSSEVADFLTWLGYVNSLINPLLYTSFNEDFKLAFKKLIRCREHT
Chain of 5-hydroxytryptamine receptor 5A (P47898 whole entry): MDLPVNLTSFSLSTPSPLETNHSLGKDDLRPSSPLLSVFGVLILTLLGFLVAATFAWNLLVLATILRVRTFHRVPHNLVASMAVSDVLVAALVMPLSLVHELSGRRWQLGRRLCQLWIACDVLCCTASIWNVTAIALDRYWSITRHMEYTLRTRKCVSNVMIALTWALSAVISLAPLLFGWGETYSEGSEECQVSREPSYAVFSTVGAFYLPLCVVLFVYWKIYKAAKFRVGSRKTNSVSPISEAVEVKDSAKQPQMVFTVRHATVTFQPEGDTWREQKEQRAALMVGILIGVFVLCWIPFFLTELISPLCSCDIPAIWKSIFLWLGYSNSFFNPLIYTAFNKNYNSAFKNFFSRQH
Chain of 5-hydroxytryptamine receptor 1D (P28221 whole entry): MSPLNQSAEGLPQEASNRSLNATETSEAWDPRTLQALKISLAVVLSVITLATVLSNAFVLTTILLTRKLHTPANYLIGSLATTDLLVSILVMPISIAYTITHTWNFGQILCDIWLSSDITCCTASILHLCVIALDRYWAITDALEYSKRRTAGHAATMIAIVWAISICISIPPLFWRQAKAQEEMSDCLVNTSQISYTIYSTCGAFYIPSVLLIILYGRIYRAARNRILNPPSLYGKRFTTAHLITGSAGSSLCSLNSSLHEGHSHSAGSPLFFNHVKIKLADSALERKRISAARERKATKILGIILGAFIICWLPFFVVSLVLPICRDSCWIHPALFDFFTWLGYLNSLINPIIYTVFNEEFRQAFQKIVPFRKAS
Chain of 5-hydroxytryptamine receptor 1B (P28222 whole entry): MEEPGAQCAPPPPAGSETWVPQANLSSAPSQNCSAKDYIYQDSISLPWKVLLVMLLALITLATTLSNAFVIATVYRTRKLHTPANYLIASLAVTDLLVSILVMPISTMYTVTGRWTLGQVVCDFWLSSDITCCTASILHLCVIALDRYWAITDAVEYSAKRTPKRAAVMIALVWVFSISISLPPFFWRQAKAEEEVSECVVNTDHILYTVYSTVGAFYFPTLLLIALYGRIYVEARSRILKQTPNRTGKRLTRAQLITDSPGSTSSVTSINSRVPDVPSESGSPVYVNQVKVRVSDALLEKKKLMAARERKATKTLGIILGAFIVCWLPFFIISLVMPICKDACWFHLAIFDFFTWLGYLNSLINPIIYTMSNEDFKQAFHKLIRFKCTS
Chain of 5-hydroxytryptamine receptor 2A (P28223 whole entry): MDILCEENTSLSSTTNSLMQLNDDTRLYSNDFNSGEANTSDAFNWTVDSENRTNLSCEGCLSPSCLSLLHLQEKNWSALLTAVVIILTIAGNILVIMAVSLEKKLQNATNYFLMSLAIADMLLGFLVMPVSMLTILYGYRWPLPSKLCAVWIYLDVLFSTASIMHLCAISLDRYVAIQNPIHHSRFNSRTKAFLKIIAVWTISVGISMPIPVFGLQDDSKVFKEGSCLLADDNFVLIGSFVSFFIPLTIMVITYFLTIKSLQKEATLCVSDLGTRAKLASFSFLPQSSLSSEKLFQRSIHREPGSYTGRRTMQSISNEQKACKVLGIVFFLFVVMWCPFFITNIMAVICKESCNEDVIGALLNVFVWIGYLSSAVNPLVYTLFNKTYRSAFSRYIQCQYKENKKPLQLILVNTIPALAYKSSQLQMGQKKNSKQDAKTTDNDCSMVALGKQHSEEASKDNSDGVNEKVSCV
T1 sequence (P34969 whole entry): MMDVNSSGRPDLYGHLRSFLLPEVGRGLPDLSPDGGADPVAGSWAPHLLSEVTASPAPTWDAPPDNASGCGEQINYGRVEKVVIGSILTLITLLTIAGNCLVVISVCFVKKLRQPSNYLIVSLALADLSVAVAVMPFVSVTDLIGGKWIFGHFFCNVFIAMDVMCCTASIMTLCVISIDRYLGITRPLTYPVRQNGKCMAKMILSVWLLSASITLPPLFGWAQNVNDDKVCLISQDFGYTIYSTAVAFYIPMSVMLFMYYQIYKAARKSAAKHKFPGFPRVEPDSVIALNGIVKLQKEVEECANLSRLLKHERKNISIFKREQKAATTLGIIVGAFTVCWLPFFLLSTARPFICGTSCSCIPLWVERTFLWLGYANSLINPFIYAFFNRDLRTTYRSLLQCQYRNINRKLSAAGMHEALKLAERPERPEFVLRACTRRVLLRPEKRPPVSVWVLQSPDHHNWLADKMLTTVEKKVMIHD

What is called EC50 is the concentration needed to bring the measured effect to its halfway point. `CNCCc1ccc(Cl)c(-c2ccccc2OC)c1`: the EC50 in [1] is 73 nM; in test [11] (read-out: EC50), 71 nM. Besides, the Ki in [2] is more than 10000 nM; in [3], 3.3 nM; in test [4] it was 280 nM; in test [5] it was 180 nM; in test [6] it was 910 nM; in test [7] it was 740 nM. The Ki in [8] was 170 nM; in test [9], 69 nM; in test [10], more than 10000 nM; in [12] it was 84 nM; in test [13] (read-out: Ki) it was 1.6 nM.
For `CCCN(CCC)Cc1ccc(Cl)c(-c2ccccc2OC)c1`, the Ki in [2] is 2600 nM; in test [3], more than 10000 nM; in test [4], 400 nM; in [5] it was more than 10000 nM; in test [6] it was more than 10000 nM; in test [7], more than 10000 nM. Further, the Ki in test [8] was more than 10000 nM; in [9], 80 nM; in [10] it was more than 10000 nM; in test [12], more than 10000 nM; in test [13] (read-out: Ki), more than 10000 nM. For the same compound, the EC50 result in [11] (hek293) is recorded as “Not Active”.
Take `CCN(CC)CCc1ccc(Cl)c(-c2ccccc2OC)c1`: the figures for the EC50 in test [1] and in test [11] (hek293) were 1900 nM and “Not Active”, respectively. Moreover, the Ki in test [2] was more than 10000 nM; in [3], 8.4 nM; in test [4], 84 nM; in test [5], 6700 nM; in test [6], 2100 nM; in [7], more than 10000 nM. Also, the Ki is 680 nM in [8]; 320 nM in [9]; more than 10000 nM in test [10]; 160 nM in test [12]; 25 nM in test [13] (read-out: Ki).
For `CNCc1ccc(Cl)c(-c2ccccc2OC)c1`, the figures for the concentration for a half-maximal effect (EC50) in [1] and in test [11] (read-out: EC50) were 460 nM and 150 nM, respectively. Further, the Ki in test [2] worked out at 200 nM; in test [3], 1200 nM; in test [4], 1700 nM; in [5], 2400 nM; in test [6], 420 nM; in test [7] it was 1300 nM. The Ki in test [8] was 380 nM; in test [9], 13 nM; in test [10] it was more than 10000 nM; in test [12] it was 1200 nM.
As for `CCCCNCc1ccc(Cl)c(-c2ccccc2OC)c1`, the Ki in [2] is 310 nM; in test [3], 2000 nM; in test [5] it was more than 10000 nM; in [6], 360 nM; in test [7] it was 240 nM; in test [8], 280 nM. Also, the Ki was 15 nM in [9], more than 10000 nM in test [10], more than 10000 nM in [12] and 52 nM in [13] (read-out: Ki). Moreover, the EC50 result in [11] (hek293) is reported as “Not Active”.
Regarding `Cc1nn(C)c(C)c1-c1cccc(CCN(C)C)c1`, the concentration giving a half-maximal response (EC50) in [1] was 83 nM; in test [11] (read-out: EC50), 21 nM. Further, the Ki in test [13] (read-out: Ki) stood at 1.3 nM.
Consider `CCCNCCc1ccc(Cl)c(-c2ccccc2OC)c1.Cl`, for which the EC50 in test [1] is 1000 nM; in [11] (hek293) it was “Not Active”. Moreover, the Ki in [2] is more than 10000 nM; in test [3], 41 nM; in test [4], 140 nM; in test [5], more than 10000 nM; in test [6] it was 240 nM; in test [7], more than 10000 nM. The Ki in test [8] is 600 nM; in test [9], 170 nM; in test [10] it was more than 10000 nM; in test [12], 250 nM; in test [13] (read-out: Ki), 8.7 nM; in test [13] (read-out: pKi (converted)), 8.51 nM.
Take `COc1ccccc1-c1cc(CN(C)C)ccc1Cl`: the concentration for a half-maximal effect (EC50) in [1] worked out at 1100 nM; in [11] (read-out: EC50), 480 nM. In addition, the Ki in test [2] was 270 nM; in test [3], 1300 nM; in test [4], 2100 nM; in [5] it was 4100 nM; in test [6], 220 nM; in test [7] it was 440 nM. In addition, the Ki in [8] is 360 nM; in test [9], 11 nM; in test [10] it was 1000 nM; in [12], 830 nM; in test [13] (read-out: pKi (converted)), 20 nM.
On to `COc1ccccc1-c1cc(C2CCNC2)ccc1Cl` (stereo not given), for which the Ki in test [2] is more than 10000 nM; in test [3], 3.4 nM; in test [4] it was 96 nM; in [5], 770 nM; in [6], 970 nM; in test [7] it was 400 nM. Besides, the Ki came out at 340 nM in test [8], 50 nM in test [9], 590 nM in test [10] and 410 nM in test [12].
On to `CCCCNCCc1ccc(Cl)c(-c2ccccc2OC)c1.Cl`, for which the Ki is more than 10000 nM in test [2]; 110 nM in [3]; 220 nM in test [4]; more than 10000 nM in test [5]; 2400 nM in test [6]; more than 10000 nM in [7]. For the same compound, the Ki is 570 nM in [8]; 130 nM in test [9]; more than 10000 nM in [10]; 280 nM in test [12]; 64 nM in test [13] (read-out: Ki). In test [11] (hek293), the EC50 entry is listed as “Not Active”.
`CCN(CC)Cc1ccc(Cl)c(-c2ccccc2OC)c1`: the Ki is 820 nM in [2]; more than 10000 nM in test [3]; 1700 nM in test [4]; more than 10000 nM in test [5]; 230 nM in [6]; 2000 nM in test [7]. The Ki in test [8] is more than 10000 nM; in test [9] it was 67 nM; in test [10] it was more than 10000 nM; in [12], more than 10000 nM; in test [13] (read-out: Ki), 110 nM. For the same compound, the 50% effective concentration (EC50) entry in test [11] (hek293) is recorded as “Not Active”.
For the compound `COc1ccccc1-c1cc(C2CCN(C)C2)ccc1Cl` (stereo not given), the Ki in test [2] is 920 nM; in test [3] it was 19 nM; in [4] it was 200 nM; in test [5], 4100 nM; in [6], 1000 nM; in test [7], more than 10000 nM. The Ki in test [8] was 1200 nM; in test [9], 170 nM; in test [10] it was 420 nM; in test [12], 12 nM.
Turning to `CCCNCc1ccc(Cl)c(-c2ccccc2OC)c1`, the Ki in test [2] is 200 nM; in test [3], 220 nM; in test [4], 420 nM; in test [5] it was more than 10000 nM; in test [6], 120 nM; in test [7], 3500 nM. Further, the Ki is 670 nM in test [8], 12 nM in test [9], more than 10000 nM in [10] and 640 nM in test [12].
`CCNCc1ccc(Cl)c(-c2ccccc2OC)c1`: the Ki in [2] was 45 nM; in test [3], 220 nM; in test [4] it was 840 nM; in test [5], more than 10000 nM; in [6], 1800 nM; in test [7] it was 1400 nM. The Ki is 910 nM in [8], 19 nM in test [9], more than 10000 nM in test [10] and 210 nM in test [12].
